Results published in ChEMBL document CHEMBL3407441, “Design, synthesis and docking studies of novel thienopyrimidine derivatives bearing chromone moiety as mTOR/PI3Kα inhibitors” (Eur J Med Chem, 2015).

What was measured:
[1] = Cytotoxicity against human H460 cells after 72 hrs by MTT assay; assay type: functional, cell-based; settings: NCI-H460, 72 h
Outline: (§1)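 MTT assay on H460 and PC-3 cells grown in MEM with 10% FBS. MTT was added at […] and incubated with the cells for 4 h at 37 °C. Formazan was dissolved in DMSO and absorbance read at 492 nm against a 630 nm reference. Each compound was tested three times per cell line; IC50 values are averages of two determinations.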

[2] = biological target: T1, Serine/threonine-protein kinase mTOR (Homo sapiens, UniProt P42345); experiment: Inhibition of mTOR kinase (unknown origin) using ULight-4E-BP1 as substrate after 1 hr by TR-FRET assay
[3] = biological target: T2, Phosphatidylinositol 4,5-bisphosphate 3-kinase catalytic subunit alpha isoform (Homo sapiens, UniProt P42336); experiment: Inhibition of PI3K-alpha kinase (unknown origin) using L-alpha-phosphatidylinositol as substrate after 60 mins by luminescence assay
T2 sequence (P42336 whole entry, canonical isoform): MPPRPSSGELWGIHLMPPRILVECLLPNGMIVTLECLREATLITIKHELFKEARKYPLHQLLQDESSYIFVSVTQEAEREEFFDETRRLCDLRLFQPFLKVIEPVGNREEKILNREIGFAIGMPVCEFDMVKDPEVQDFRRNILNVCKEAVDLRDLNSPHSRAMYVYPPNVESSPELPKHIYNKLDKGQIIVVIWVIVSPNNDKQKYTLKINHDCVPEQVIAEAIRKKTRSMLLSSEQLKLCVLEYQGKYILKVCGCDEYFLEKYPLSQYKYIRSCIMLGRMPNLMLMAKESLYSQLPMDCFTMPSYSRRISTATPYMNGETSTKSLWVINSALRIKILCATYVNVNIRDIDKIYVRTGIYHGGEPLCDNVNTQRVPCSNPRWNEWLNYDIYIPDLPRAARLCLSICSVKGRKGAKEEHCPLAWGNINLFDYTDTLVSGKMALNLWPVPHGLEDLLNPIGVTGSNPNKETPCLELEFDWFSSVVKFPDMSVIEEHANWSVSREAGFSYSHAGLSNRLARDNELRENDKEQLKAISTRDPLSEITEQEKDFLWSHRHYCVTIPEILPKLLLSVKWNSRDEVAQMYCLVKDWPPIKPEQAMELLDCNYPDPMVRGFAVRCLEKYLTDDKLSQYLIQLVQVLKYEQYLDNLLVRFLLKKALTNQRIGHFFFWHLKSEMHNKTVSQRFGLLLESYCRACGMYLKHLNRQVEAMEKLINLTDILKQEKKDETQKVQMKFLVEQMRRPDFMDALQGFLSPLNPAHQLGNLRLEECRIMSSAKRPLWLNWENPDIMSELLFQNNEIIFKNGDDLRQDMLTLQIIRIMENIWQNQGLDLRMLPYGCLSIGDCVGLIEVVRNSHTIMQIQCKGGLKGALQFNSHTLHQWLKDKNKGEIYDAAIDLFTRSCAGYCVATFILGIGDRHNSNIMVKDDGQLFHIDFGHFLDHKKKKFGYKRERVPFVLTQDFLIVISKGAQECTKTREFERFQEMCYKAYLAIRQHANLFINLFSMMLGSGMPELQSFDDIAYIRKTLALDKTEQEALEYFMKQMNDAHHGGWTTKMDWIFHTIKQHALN

[4] = biological target: T1, Serine/threonine-protein kinase mTOR; experiment: Ratio of (E)-4-((2-(4,6-dimorpholino-1,3,5-triazin-2-yl)hydrazono)methyl)-2,6-dimethoxyphenol IC50 to compound IC50 for mTOR kinase (unknown origin)
PC-3 = experiment: Ratio of (E)-4-((2-(4,6-dimorpholino-1,3,5-triazin-2-yl)hydrazono)methyl)-2,6-dimethoxyphenol IC50 to compound IC50 for human PC3 cells; assay type: functional
[5] = biological target: T2, Phosphatidylinositol 4,5-bisphosphate 3-kinase catalytic subunit alpha isoform; experiment: Inhibition of PI3K-alpha kinase (unknown origin) using ULight-4E-BP1 as substrate at 10 uM after 60 mins by luminescence assay; settings: in the assay text read “L-alpha-phosphatidylinositol” for “ULight-4E-BP1”
Outline: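 Kinase-Glo luminescent assay with 10 nM PI3Kα protein and lipid substrate prepared in 3% octyl-glucoside. The reaction was started by adding ATP in reaction buffer and ran 60 min. It was stopped with Kinase-Glo buffer, then luminescence was read.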

[6] = Ratio of (E)-4-((2-(4,6-dimorpholino-1,3,5-triazin-2-yl)hydrazono)methyl)-2,6-dimethoxyphenol IC50 to compound IC50 for human H460 cells; assay type: functional
[7] = Cytotoxicity against human PC3 cells after 72 hrs by MTT assay; assay type: functional, cell-based; settings: PC-3, 72 h; outline: as §1
[8] = biological target: T2, Phosphatidylinositol 4,5-bisphosphate 3-kinase catalytic subunit alpha isoform; experiment: Ratio of (E)-4-((2-(4,6-dimorpholino-1,3,5-triazin-2-yl)hydrazono)methyl)-2,6-dimethoxyphenol IC50 to compound IC50 for PI3K-alpha kinase (unknown origin)

SMILES: O=C(O)c1ccc2occ(/C=N/Nc3nc(N4CCOCC4)c4ccsc4n3)c(=O)c2c1
- IC50 [1]: 1200 nM
- IC50 [2]: 0.16 µM
- IC50 [3]: 2350 nM
- Ratio IC50 [4]: 8.6
- Ratio IC50 (PC-3): 19.1
- inhibition [5]: 90.6%
- Ratio IC50 [6]: 7.9
- IC50 [7]: 0.85 µM
- Ratio IC50 [8]: > 5

SMILES: O=c1c(/C=N/Nc2nc(N3CCOCC3)c3sccc3n2)coc2ccc([N+](=O)[O-])cc12
- IC50 [2]: 4.62 µM
- IC50 [3]: > 10000 nM
- inhibition [5]: 58.8%
- IC50 [7]: 6.9 µM

SMILES: O=c1c(/C=N/Nc2nc(N3CCOCC3)c3ccsc3n2)coc2ccc([N+](=O)[O-])cc12
- IC50 [1]: 3240 nM
- IC50 [2]: 0.92 µM
- IC50 [3]: 1530 nM
- inhibition [5]: 91.2%
- IC50 [7]: 1.42 µM

SMILES: O=C(O)c1ccc2occ(/C=N/Nc3nc(N4CCOCC4)c4sccc4n3)c(=O)c2c1
- IC50 [2]: 3.31 µM
- IC50 [3]: 1810 nM
- inhibition [5]: 95%
- IC50 [7]: 6.26 µM

SMILES: COc1cc(/C=N/Nc2nc(N3CCOCC3)nc(N3CCOCC3)n2)cc(OC)c1O
- IC50 [3]: > 10000 nM

SMILES: N#Cc1cccc(Cn2cc(/C=N/Nc3nc(N4CCOCC4)nc(N4CCOCC4)n3)c3ccccc32)c1
- IC50 [2]: 16.6 µM

SMILES: Fc1cccc(Cn2cc(/C=N/Nc3nc(N4CCOCC4)c4sccc4n3)c3ccccc32)c1
- IC50 [2]: > 30 µM
